# ChEMBL document CHEMBL1122956, “Artificial siderophores. 1. Synthesis and microbial iron transport capabilities” (1985)
# How the values were obtained:
# Escherichia coli [1] = assay: Ability to support the growth of Escherichia coli strain RWB7 from 50 uM stock solution was determined in growth response assay; No growth around disc; assay type: functional, organism-based
# In short: (§1)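 Disc growth-promotion assay on Escherichia coli K12 strains. Each strain was seeded in a soft nutrient agar overlay on nutrient agar plates. The overlay contained 0.1 mM deferriferrichrome A to make the plates iron deficient. Filter paper discs were each loaded with 10 μL of a 50–500 μM aqueous siderophore solution, with hydroxamate content checked by the ferric perchlorate reagent at 480 nm. Plates were incubated at 37 °C, and the diameter of the growth zone was scored at 12 and 24 h.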
# Escherichia coli [2] = assay: Ability to support the growth of Escherichia coli strain BN3300 from 50 uM stock solution was determined in growth response assay; No growth around disc; assay type: functional, organism-based; in short: as §1
# Escherichia coli [3] = assay: Ability to support the growth of Escherichia coli strain AN193 from 50 uM stock solution was determined in growth response assay; No growth around disc; assay type: functional, organism-based; in short: as §1
# Escherichia coli [4] = assay: Ability to support the growth of Escherichia coli strain RWB7 from 134 uM stock solution was determined in growth response assay; No growth around disc; assay type: functional, organism-based; in short: as §1
# Escherichia coli [5] = assay: Ability to support the growth of Escherichia coli strain AN193 from 134 uM stock solution was determined in growth response assay; No growth around disc; assay type: functional, organism-based; in short: as §1
# Escherichia coli [6] = assay: Ability to support the growth of Escherichia coli strain BNV3040 from 134 uM stock solution was determined in growth response assay; assay type: functional; in short: as §1
# Escherichia coli [7] = assay: Ability to support the growth of Escherichia coli strain BN3300 from 134 uM stock solution was determined in growth response assay; No growth around disc; assay type: functional, organism-based; in short: as §1
# Escherichia coli [8] = assay: Ability to support the growth of Escherichia coli strain RW 193 from 134 uM stock solution was determined in growth response assay; assay type: functional; in short: as §1
# Escherichia coli [9] = assay: Ability to support the growth of Escherichia coli strain RWB7 from 130 uM stock solution was determined in growth response assay; No growth around disc; assay type: functional, organism-based; in short: as §1
# Escherichia coli [10] = assay: Ability to support the growth of Escherichia coli strain BNV3040 from 130 uM stock solution was determined in growth response assay; No growth around disc; assay type: functional, organism-based; in short: as §1
# Escherichia coli [11] = assay: Ability to support the growth of Escherichia coli strain BN3300 from 130 uM stock solution was determined in growth response assay; No growth around disc; assay type: functional, organism-based; in short: as §1
# Escherichia coli [12] = assay: Ability to support the growth of Escherichia coli strain RWV193 from 130 uM stock solution was determined in growth response assay; No growth around disc; assay type: functional, organism-based; in short: as §1
# Escherichia coli [13] = assay: Ability to support the growth of Escherichia coli strain RW 193 from 130 uM stock solution was determined in growth response assay; No growth around disc; assay type: functional, organism-based; in short: as §1
# Escherichia coli [14] = assay: Ability to support the growth of Escherichia coli strain AN193 from 130 uM stock solution was determined in growth response assay; No growth around disc; assay type: functional, organism-based; in short: as §1
# Escherichia coli [15] = assay: Ability to support the growth of Escherichia coli strain AN193 from 50 uM stock solution was determined in growth response assay; assay type: functional; in short: as §1
# Escherichia coli [16] = assay: Ability to support the growth of Escherichia coli strain RWV193 from 50 uM stock solution was determined in growth response assay; assay type: functional; in short: as §1
# Escherichia coli [17] = assay: Ability to support the growth of Escherichia coli strain RW 193 from 50 uM stock solution was determined in growth response assay; assay type: functional; in short: as §1
# Escherichia coli [18] = assay: Ability to support the growth of Escherichia coli strain BNV3040 from 50 uM stock solution was determined in growth response assay; assay type: functional; in short: as §1
# Escherichia coli [19] = assay: Ability to support the growth of Escherichia coli strain RWB7 from 100 uM stock solution was determined in growth response assay; No growth around disc; assay type: functional, organism-based; in short: as §1
# Escherichia coli [20] = assay: Ability to support the growth of Escherichia coli strain RWV193 from 100 uM stock solution was determined in growth response assay; assay type: functional; in short: as §1
# Escherichia coli [21] = assay: Ability to support the growth of Escherichia coli strain AN193 from 100 uM stock solution was determined in growth response assay; No growth around disc; assay type: functional, organism-based; in short: as §1
# Escherichia coli [22] = assay: Ability to support the growth of Escherichia coli strain BN3300 from 100 uM stock solution was determined in growth response assay; No growth around disc; assay type: functional, organism-based; in short: as §1
# Escherichia coli [23] = assay: Ability to support the growth of Escherichia coli strain AN193 from 50&500 uM stock solution was determined in growth response assay; No growth around disc; assay type: functional, organism-based; in short: as §1
# Escherichia coli [24] = assay: Ability to support the growth of Escherichia coli strain RW 193 from 50&500 uM stock solution was determined in growth response assay; assay type: functional; in short: as §1
# Escherichia coli [25] = assay: Ability to support the growth of Escherichia coli strain BN3300 from 50&500 uM stock solution was determined in growth response assay; No growth around disc; assay type: functional, organism-based; in short: as §1
# Escherichia coli [26] = assay: Ability to support the growth of Escherichia coli strain RWB7 from 50&500 uM stock solution was determined in growth response assay; No growth around disc; assay type: functional, organism-based; in short: as §1
# Escherichia coli [27] = assay: Ability to support the growth of Escherichia coli strain BNV3040 from 50&500 uM stock solution was determined in growth response assay; assay type: functional; in short: as §1
# Escherichia coli [28] = assay: Ability to support the growth of Escherichia coli strain AN193 from 380 uM stock solution was determined in growth response assay; No growth around disc; assay type: functional, organism-based; in short: as §1
# Escherichia coli [29] = assay: Ability to support the growth of Escherichia coli strain RWV193 from 380 uM stock solution was determined in growth response assay; No growth around disc; assay type: functional, organism-based; in short: as §1
# Escherichia coli [30] = assay: Ability to support the growth of Escherichia coli strain BNV3040 from 380 uM stock solution was determined in growth response assay; No growth around disc; assay type: functional, organism-based; in short: as §1
# Escherichia coli [31] = assay: Ability to support the growth of Escherichia coli strain RWB7 from 380 uM stock solution was determined in growth response assay; No growth around disc; assay type: functional, organism-based; in short: as §1
# Escherichia coli [32] = assay: Ability to support the growth of Escherichia coli strain RW 193 from 380 uM stock solution was determined in growth response assay; No growth around disc; assay type: functional, organism-based; in short: as §1
# Escherichia coli [33] = assay: Ability to support the growth of Escherichia coli strain BN3300 from uM stock solution was determined in growth response assay; No growth around disc; assay type: functional, organism-based; in short: as §1
# Escherichia coli [34] = assay: Ability to support the growth of Escherichia coli strain BN3300 from […] was determined in growth response assay; assay type: functional; in short: as §1
# Escherichia coli [35] = assay: Ability to support the growth of Escherichia coli strain RWV193 from 200 uM stock solution was determined in growth response assay; assay type: functional; in short: as §1
# Escherichia coli [36] = assay: Ability to support the growth of Escherichia coli strain RWB7 from 200 uM stock solution was determined in growth response assay; No growth around disc; assay type: functional, organism-based; in short: as §1
# Escherichia coli [37] = assay: Ability to support the growth of Escherichia coli strain BNV3040 from 200 uM stock solution was determined in growth response assay; assay type: functional; in short: as §1
# Escherichia coli [38] = assay: Ability to support the growth of Escherichia coli strain BN3300 from 200 uM stock solution was determined in growth response assay; No growth around disc; assay type: functional, organism-based; in short: as §1
compound,measurement,setting,value
FERRICHROME,Inhibitory diameter,Escherichia coli [1],Not toxic
same,Inhibitory diameter,Escherichia coli [2],Not toxic
same,Inhibitory diameter,Escherichia coli [3],Not toxic
CC(=O)N(O)CCCNC(=O)CN(CC(=O)NCCCN(O)C(C)=O)CC(=O)NCCCN(O)C(C)=O,Inhibitory diameter,Escherichia coli [4],Not toxic
same,Inhibitory diameter,Escherichia coli [5],Not toxic
same,Inhibitory diameter,Escherichia coli [6],25 mm
same,Inhibitory diameter,Escherichia coli [7],Not toxic
same,growth zone diameter,Escherichia coli [8],25 mm
CC(=O)N(O)CCCCCNC(=O)c1cc(C(=O)NCCCCCN(O)C(C)=O)cc(C(=O)NCCCCCN(O)C(C)=O)c1,Inhibitory diameter,Escherichia coli [9],Not toxic
same,Inhibitory diameter,Escherichia coli [10],Not toxic
same,Inhibitory diameter,Escherichia coli [11],Not toxic
same,Inhibitory diameter,Escherichia coli [12],Not toxic
same,Inhibitory diameter,Escherichia coli [13],Not toxic
same,Inhibitory diameter,Escherichia coli [14],Not toxic
CC(=O)N(O)CCCCCNC(=O)CC(O)(CC(=O)NCCCCCN(O)C(C)=O)C(=O)O [ARTHROBACTIN],Inhibitory diameter,Escherichia coli [1],Not toxic
same,Inhibitory diameter,Escherichia coli [2],Not toxic
same,growth zone diameter,Escherichia coli [15],< 10 mm
same,growth zone diameter,Escherichia coli [16],< 10 mm
same,Inhibitory diameter,Escherichia coli [17],< 10 mm
same,growth zone diameter,Escherichia coli [18],< 10 mm
CC(=O)N(O)CCCCCNC(=O)c1cccc(C(=O)NCCCCCN(O)C(C)=O)n1,Inhibitory diameter,Escherichia coli [19],Not toxic
same,Inhibitory diameter,Escherichia coli [20],25 mm
same,Inhibitory diameter,Escherichia coli [21],Not toxic
same,Inhibitory diameter,Escherichia coli [22],Not toxic
CN(O)C(=O)CCCCCNC(=O)CC(CC(=O)NCCCCCC(=O)N(C)O)C(=O)NCCCCCC(=O)N(C)O,Inhibitory diameter,Escherichia coli [23],Not toxic
same,growth zone diameter,Escherichia coli [24],25 mm
same,Inhibitory diameter,Escherichia coli [25],Not toxic
same,Inhibitory diameter,Escherichia coli [26],Not toxic
same,Inhibitory diameter,Escherichia coli [27],25 mm
CC(=O)N(O)CCCNC(=O)c1cc(C(=O)NCCCN(O)C(C)=O)cc(C(=O)NCCCN(O)C(C)=O)c1,Inhibitory diameter,Escherichia coli [28],Not toxic
same,Inhibitory diameter,Escherichia coli [29],Not toxic
same,Inhibitory diameter,Escherichia coli [30],Not toxic
same,Inhibitory diameter,Escherichia coli [31],Not toxic
same,Inhibitory diameter,Escherichia coli [32],Not toxic
same,Inhibitory diameter,Escherichia coli [33],Not toxic
CC(=O)N(O)CCCNC(=O)c1cccc(C(=O)NCCCN(O)C(C)=O)n1,Inhibitory diameter,Escherichia coli [19],Not toxic
same,Inhibitory diameter,Escherichia coli [20],25 mm
same,Inhibitory diameter,Escherichia coli [21],Not toxic
same,Inhibitory diameter,Escherichia coli [22],Not toxic
O=C(N[C@H]1COC(=O)[C@@H](NC(=O)c2cccc(O)c2O)COC(=O)[C@@H](NC(=O)c2cccc(O)c2O)COC1=O)c1cccc(O)c1O [ENTEROBACTIN],growth zone diameter,Escherichia coli [34],25 mm
CC(=O)N(O)CCCC1NC(=O)C(CCCN(O)C(C)=O)NC1=O (centres undefined),Inhibitory diameter,Escherichia coli [1],Not toxic
same,Inhibitory diameter,Escherichia coli [2],Not toxic
same,growth zone diameter,Escherichia coli [15],25 mm
same,growth zone diameter,Escherichia coli [16],25 mm
same,Inhibitory diameter,Escherichia coli [17],25 mm
same,growth zone diameter,Escherichia coli [18],25 mm
CC(=O)N(O)CCCNC(=O)CC(CC(=O)NCCCN(O)C(C)=O)C(=O)NCCCN(O)C(C)=O,Inhibitory diameter,Escherichia coli [19],Not toxic
same,Inhibitory diameter,Escherichia coli [20],25 mm
same,Inhibitory diameter,Escherichia coli [21],Not toxic
same,Inhibitory diameter,Escherichia coli [22],Not toxic
CC(=O)N(O)CCCNC(=O)CC(O)(CC(=O)NCCCN(O)C(C)=O)C(=O)O [SCHIZOKINEN],growth zone diameter,Escherichia coli [35],25 mm
same,Inhibitory diameter,Escherichia coli [36],Not toxic
same,growth zone diameter,Escherichia coli [37],25 mm
same,Inhibitory diameter,Escherichia coli [38],Not toxic
